{"source": "paper PMC3742633", "about": "(Molecular cancer therapeutics, 2013)", "key": {"TK-10": {"system": "TK-10", "experiment": "NCI 60 cell line screen, Sulforhodamine B Assay", "assay_type": "cell-based", "conditions": "Homo sapiens, TK-10, 48 h", "summary_of_the_method": "(§1)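 Run through the National Cancer Institute 60 cell line screening service on its panel of 59 human cancer lines in vitro. Cytostatic/toxic effect was read as cellular protein content (sulforhodamine B) over 48 h.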"}, "NCI-H460": {"system": "NCI-H460", "experiment": "NCI 60 cell line screen, Sulforhodamine B Assay", "assay_type": "cell-based", "conditions": "Homo sapiens, NCI-H460, 48 h", "summary_of_the_method": "(§2)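 Run through the NCI-60 screening service: human cancer cell lines exposed to test compound for 48 h. Growth read as cellular protein content by sulforhodamine B staining, and GI50 derived from this.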"}, "OVCAR-5": {"system": "OVCAR-5", "experiment": "NCI 60 cell line screen, Sulforhodamine B Assay", "assay_type": "cell-based", "conditions": "Homo sapiens, OVCAR-5, 48 h", "summary_of_the_method": "as §2"}, "[1]": {"system": "H522 human lung adenocarcinoma cells", "experiment": "Cell viability, trypan blue exclusion", "assay_type": "cell-based", "conditions": "NCI-H522, 48 h, read-out: IC50 cytotoxic effects (viability)"}, "A549/ATCC": {"system": "A549/ATCC", "experiment": "NCI 60 cell line screen, Sulforhodamine B Assay", "assay_type": "cell-based", "conditions": "Homo sapiens, A549, 48 h", "summary_of_the_method": "as §2"}, "HL-60(TB)": {"system": "HL-60(TB)", "experiment": "NCI 60 cell line screen, Sulforhodamine B Assay", "assay_type": "cell-based", "conditions": "Homo sapiens, HL-60, 48 h", "summary_of_the_method": "as §2"}, "ACHN": {"system": "ACHN", "experiment": "NCI 60 cell line screen, Sulforhodamine B Assay", "assay_type": "cell-based", "conditions": "Homo sapiens, 48 h", "summary_of_the_method": "as §2"}, "[2]": {"system": "Jurkat T cell leukemia cells", "experiment": "Annexin V / propidium iodide flow cytometry", "assay_type": "cell-based, human", "conditions": "five hours"}, "SNB-19": {"system": "SNB-19", "experiment": "NCI 60 cell line screen, Sulforhodamine B Assay", "assay_type": "cell-based", "conditions": "Homo sapiens, SNB-19, 48 h", "summary_of_the_method": "as §1"}, "OVCAR-3": {"system": "OVCAR-3", "experiment": "NCI 60 cell line screen, Sulforhodamine B Assay", "assay_type": "cell-based", "conditions": "Homo sapiens, OVCAR-3, 48 h", "summary_of_the_method": "as §2"}, "RXF 393": {"system": "RXF 393", "experiment": "NCI 60 cell line screen, Sulforhodamine B Assay", "assay_type": "cell-based", "conditions": "Homo sapiens, RXF 393, 48 h", "summary_of_the_method": "as §2"}, "HOP-92": {"system": "HOP-92", "experiment": "NCI 60 cell line screen, Sulforhodamine B Assay", "assay_type": "cell-based", "conditions": "Homo sapiens, HOP-92, 48 h", "summary_of_the_method": "as §2"}, "MALME-3M": {"system": "MALME-3M", "experiment": "NCI 60 cell line screen, Sulforhodamine B Assay", "assay_type": "cell-based", "conditions": "Homo sapiens, 48 h", "summary_of_the_method": "as §2"}, "Jurkat and H522 cells": {"system": "Jurkat and H522 cells", "experiment": "Intracellular ATP bioluminescence assay", "assay_type": "cell-based, human", "summary_of_the_method": "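After plating at 1×10^5 cells/well (24 h, 37°C, 5% CO2) and 3 h test compound exposure, adherent cells were washed with cold PBS, lysed in passive lysis buffer and scraped. One freeze (−80°C)/thaw (37°C) cycle, cleared at 4°C. ATP read by firefly luciferase/D-luciferin luminescence at 560 nm against an ATP standard curve, as nmol/mg BCA protein.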"}, "HCT-116": {"system": "HCT-116", "experiment": "NCI 60 cell line screen, Sulforhodamine B Assay", "assay_type": "cell-based", "conditions": "Homo sapiens, HCT-116, 48 h", "summary_of_the_method": "as §2"}, "DU-145": {"system": "DU-145", "experiment": "NCI 60 cell line screen, Sulforhodamine B Assay", "assay_type": "cell-based", "conditions": "Homo sapiens, DU-145, 48 h", "summary_of_the_method": "as §2"}, "MDA-MB-231/ATCC": {"system": "MDA-MB-231/ATCC", "experiment": "NCI 60 cell line screen, Sulforhodamine B Assay", "assay_type": "cell-based", "conditions": "Homo sapiens, MDA-MB-231, 48 h", "summary_of_the_method": "as §2"}, "SF-539": {"system": "SF-539", "experiment": "NCI 60 cell line screen, Sulforhodamine B Assay", "assay_type": "cell-based", "conditions": "Homo sapiens, SF-539, 48 h", "summary_of_the_method": "as §2"}, "UO-31": {"system": "UO-31", "experiment": "NCI 60 cell line screen, Sulforhodamine B Assay", "assay_type": "cell-based", "conditions": "Homo sapiens, UO-31, 48 h", "summary_of_the_method": "as §1"}, "LLC tumors": {"system": "LLC tumors", "experiment": "18F-FDG micro-PET imaging of LLC-bearing mice", "assay_type": "in vivo, C57Bl/6 mice", "conditions": "25 mg/kg i.p. once, 45 minutes, normalized to FDG uptake in the cerebellum", "summary_of_the_method": "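Tumor-bearing mice were anesthetized with isoflurane and given 200 μCi FDG i.v. by tail vein. Baseline 15-min static micro-PET scans were taken 45 min after tracer (OSEM, 6 subsets/4 iterations). Tumor and cerebellum regions of interest were quantified in quadruplicate. 24 h later, test compound 25 mg/kg i.p. once, then re-scan 45 min later.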"}, "786–0": {"system": "786–0", "experiment": "NCI 60 cell line screen, Sulforhodamine B Assay", "assay_type": "cell-based", "conditions": "Homo sapiens, 786-0, 48 h", "summary_of_the_method": "as §2"}, "[3]": {"system": "CT26 colon adenocarcinoma cells", "experiment": "CT26 xenograft tumor growth", "assay_type": "in vivo, Balb/C athymic mice", "conditions": "25 mg/kg i.p. every 3 days × 4; similarly to irinotecan"}, "OVCAR-8": {"system": "OVCAR-8", "experiment": "NCI 60 cell line screen, Sulforhodamine B Assay", "assay_type": "cell-based", "conditions": "Homo sapiens, OVCAR-8, 48 h", "summary_of_the_method": "as §2"}, "NCI-H23": {"system": "NCI-H23", "experiment": "NCI 60 cell line screen, Sulforhodamine B Assay", "assay_type": "cell-based", "conditions": "Homo sapiens, NCI-H23, 48 h", "summary_of_the_method": "as §2"}, "COLO 205": {"system": "COLO 205", "experiment": "NCI 60 cell line screen, Sulforhodamine B Assay", "assay_type": "cell-based", "conditions": "Homo sapiens, COLO 205, 48 h", "summary_of_the_method": "as §2"}, "HCT-15": {"system": "HCT-15", "experiment": "NCI 60 cell line screen, Sulforhodamine B Assay", "assay_type": "cell-based", "conditions": "Homo sapiens, HCT-15, 48 h", "summary_of_the_method": "as §2"}, "hexokinase": {"system": "hexokinase", "experiment": "Activity of purified hexokinase", "assay_type": "biochemical", "conditions": "up to 100 μM; data not shown"}, "HS 578T": {"system": "HS 578T", "experiment": "NCI 60 cell line screen, Sulforhodamine B Assay", "assay_type": "cell-based", "conditions": "Homo sapiens, 48 h", "summary_of_the_method": "as §2"}, "Jurkat or H522 cells": {"system": "Jurkat or H522 cells", "experiment": "2-[1-14C]-deoxy-D-glucose uptake", "assay_type": "cell-based, human", "conditions": "three hours exposure, Jurkat and H522", "summary_of_the_method": "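Jurkat or H522 cells in RPMI 1640 + 10% FCS + 50 μg/ml gentamycin at 100,000/ml, treated immediately with DMSO vehicle or test compound for 3 h. Washed in glucose-free RPMI, 30 min with inhibitor, then 1 h with 14C-2-deoxyglucose (0.1 μCi/μl stock). Ice-cold washes, 0.5% SDS lysis, scintillation counting; counts normalized to BCA protein.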"}, "[4]": {"experiment": "Pharmacokinetic profile after IV administration", "assay_type": "in vivo, female C57Bl/6 mice", "conditions": "plasma", "summary_of_the_method": "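Test compound was given IV to female C57Bl/6 mice, with 8 time points and 3 animals per time point. Plasma was extracted with acetonitrile and analysed by LC-MS/MS on a polar reverse-phase column with a 0.5% formic acid acetonitrile/water mobile phase. Tmax, Cmax, volume of distribution, half-life, clearance, AUCs and MRT were calculated from the concentration–time data.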"}, "MDA-MB-435": {"system": "MDA-MB-435", "experiment": "NCI 60 cell line screen, Sulforhodamine B Assay", "assay_type": "cell-based", "conditions": "Homo sapiens, MDA-MB-435, 48 h", "summary_of_the_method": "as §2"}, "[5]": {"conditions": "female, C57Bl/6, mouse, iv, 5 mg/kg"}}, "note": "pIC50: −log10 of the molar value.", "data": [{"smiles": "O=C(C=Cc1ccc2ccccc2n1)c1ccncc1", "note": "[PFK15, 1-(4-pyridinyl)-3-(2-quinolinyl)-2-propen-1-one]", "values": [{"measurement": "GI50", "setting": "TK-10", "value": 4.07, "unit": "µM"}, {"measurement": "GI50", "setting": "NCI-H460", "value": 3.47, "unit": "µM"}, {"measurement": "GI50", "setting": "OVCAR-5", "value": 5.37, "unit": "µM"}, {"measurement": "pIC50", "setting": "[1]", "value": 6.14}, {"measurement": "GI50", "setting": "A549/ATCC", "value": 5.37, "unit": "µM"}, {"measurement": "GI50", "setting": "HL-60(TB)", "value": 2040, "unit": "nM"}, {"measurement": "GI50", "setting": "ACHN", "value": 2040, "unit": "nM"}, {"measurement": "cells undergoing early apoptosis (Annexin V+/PI−)", "setting": "[2]; 3 μM", "value": "increased"}, {"measurement": "cells undergoing late apoptosis (Annexin V+/PI+)", "setting": "[2]; 3 and 20 μM", "value": "dose-dependent increase"}, {"measurement": "GI50", "setting": "SNB-19", "value": 4.57, "unit": "µM"}, {"measurement": "GI50", "setting": "OVCAR-3", "value": 3.16, "unit": "µM"}, {"measurement": "GI50", "setting": "RXF 393", "value": 1700, "unit": "nM"}, {"measurement": "GI50", "setting": "HOP-92", "value": 3.02, "unit": "µM"}, {"measurement": "GI50", "setting": "MALME-3M", "value": 3.31, "unit": "µM"}, {"measurement": "PFK15-mediated ATP depletion [% control]", "setting": "Jurkat and H522 cells; 5 mM glucose + 1 mM pyruvate, p value = 0.0017", "value": "45.62 ± 1.72", "unit": "%"}, {"measurement": "PFK15-mediated ATP depletion [% control]", "setting": "Jurkat and H522 cells; 5 mM glucose alone", "value": "5.29 ± 0.85", "unit": "%"}, {"measurement": "reversal of ATP depletion by glutamine", "setting": "Jurkat and H522 cells; addition of 4 mM glutamine, data not shown", "value": "could not be significantly reversed"}, {"measurement": "reversal of ATP depletion by lactate", "setting": "Jurkat and H522 cells; addition of 10 mM lactate, data not shown", "value": "could not be significantly reversed"}, {"measurement": "effect on intracellular ATP", "setting": "Jurkat and H522 cells; three hours exposure, Jurkat and H522", "value": "reduced"}, {"measurement": "GI50", "setting": "HCT-116", "value": 1320, "unit": "nM"}, {"measurement": "GI50", "setting": "DU-145", "value": 2240, "unit": "nM"}, {"measurement": "GI50", "setting": "MDA-MB-231/ATCC", "value": 2040, "unit": "nM"}, {"measurement": "GI50", "setting": "SF-539", "value": 2510, "unit": "nM"}, {"measurement": "GI50", "setting": "UO-31", "value": 1620, "unit": "nM"}, {"measurement": "reduction in 18F-FDG uptake", "setting": "LLC tumors", "value": "~ 50%"}, {"measurement": "GI50", "setting": "786–0", "value": 2000, "unit": "nM"}, {"measurement": "growth of colon adenocarcinomas (CT26)", "setting": "[3]", "value": "suppressed the growth"}, {"measurement": "GI50", "setting": "OVCAR-8", "value": 1820, "unit": "nM"}, {"measurement": "GI50", "setting": "NCI-H23", "value": 3.16, "unit": "µM"}, {"measurement": "GI50", "setting": "COLO 205", "value": 2450, "unit": "nM"}, {"measurement": "GI50", "setting": "HCT-15", "value": 1100, "unit": "nM"}, {"measurement": "inhibition of activity of purified hexokinase", "setting": "hexokinase", "value": "not inhibit"}, {"measurement": "GI50", "setting": "HS 578T", "value": 20.9, "unit": "µM"}, {"measurement": "effect on glucose uptake (14C-2DG)", "setting": "Jurkat or H522 cells", "value": "reduced"}, {"measurement": "AUC0-inf", "setting": "[4]; IV, C57Bl/6 mice", "value": 1804, "unit": "ng/h/mL"}, {"measurement": "Cmax", "setting": "[4]; [5]", "value": 3050, "unit": "ng/mL"}, {"measurement": "clearance", "setting": "[4]; [5]", "value": 46.2, "unit": "mL/min/kg"}, {"measurement": "half-life", "setting": "[4]; [5]", "value": 306, "unit": "min"}, {"measurement": "GI50", "setting": "MDA-MB-435", "value": 3.24, "unit": "µM"}]}]}
